From ChEMBL document CHEMBL3352365, “Formononetin attenuates osteoclastogenesis via suppressing the RANKL-induced activation of NF-κB, c-Fos, and nuclear factor of activated T-cells cytoplasmic 1 signaling pathway” (J Nat Prod, 2014) come the findings set out here.

Each structure is given as a SMILES string. The source made the active and inactive calls. The rule behind the calls is not given here.

Data set [1] addresses T1, Tumor necrosis factor ligand superfamily member 11 (Mus musculus) (UniProt O35235).
T1 sequence (whole entry): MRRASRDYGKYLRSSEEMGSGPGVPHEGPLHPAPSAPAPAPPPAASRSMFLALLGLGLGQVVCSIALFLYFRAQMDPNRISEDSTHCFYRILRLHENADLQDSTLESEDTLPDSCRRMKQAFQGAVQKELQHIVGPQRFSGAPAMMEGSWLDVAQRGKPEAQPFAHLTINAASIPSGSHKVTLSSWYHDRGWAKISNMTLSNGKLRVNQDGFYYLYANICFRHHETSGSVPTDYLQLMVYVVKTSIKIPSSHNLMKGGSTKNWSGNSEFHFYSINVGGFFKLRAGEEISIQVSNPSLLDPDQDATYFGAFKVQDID
Description: Inhibition of RANKL-induced c-FOS protein expression in ICR mouse BMMC at 1 to 20 uM incubated for 12 hrs by Western blotting method. In kind it is functional. A general note: A western blot detects proteins with antibodies after separation by electrophoresis.

In data set [2] the target is T1, Tumor necrosis factor ligand superfamily member 11 (Mus musculus). Description: Inhibition of RANKL-induced NFATc1 protein expression in ICR mouse BMMC at 1 to 20 uM incubated for 12 hrs by Western blotting method. In kind it is functional.
The test system of data set [3] is BMMC. Briefly: Inhibition of RANKL/M-CSF-stimulated osteoclastogenesis in ICR mouse BMMC assessed as reduction in TRAP positive multinucleated cells at 1 to 20 uM incubated for 7 days by light microscopy. Type of data set: functional. Put shortly:
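JNK inhibitor SP600125 used as reference. For blots, BMMs were incubated with RANKL 100 ng/mL for 12 h, then SP600125 for 4 h; lysates probed for phospho-c-Jun, c-Jun, c-Fos and NFATc1, with β-actin as control. For TRAP counts, BMMs were given RANKL 1 h, then SP600125 (1, 10, 20 μM) with M-CSF 30 ng/mL.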

Data set [4] deals with T1, Tumor necrosis factor ligand superfamily member 11 (Mus musculus). Description: Inhibition of RANKL-stimulated JNK in ICR mouse BMMC assessed as reduction in c-Jun phosphorylation at 1 to 20 uM incubated for 12 hrs by Western blotting method.
Data set [5] can be described thus: Inhibition of RANKL protein expression in ICR mouse BMMC co-cultured with primary osteoblasts at 1 to 10 uM incubated for 48 hrs by ELISA method relative to untreated control. Type of data set: functional. In short, it runs like this:
(§1)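 Coculture of BMMs (3 × 10^5 cells/well) with calvarial osteoblasts from 1-day-old mice (2.5 × 10^4 cells/well). Cells prestimulated with RANKL 100 ng/mL for 1 h, then treated for 48 h with M-CSF 30 ng/mL present. RANKL measured in cell lysate and OPG in culture medium, both by ELISA. Mean ± SEM of two independent experiments; Student's t test.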
Background: ELISA stands for enzyme-linked immunosorbent assay.

Data set [6] addresses T1, Tumor necrosis factor ligand superfamily member 11 (Mus musculus). Briefly: Inhibition of RANKL-stimulated JNK phosphorylation in ICR mouse BMMC at 1 to 10 uM incubated for 12 hrs by Western blotting method. Put shortly:
(§2)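 BMMs stimulated with RANKL (100 ng/mL) for 1 h, then treated for 12 h. Whole-cell lysates run on 10% SDS-PAGE and probed (1:1000) for phospho- and total AKT, ERK, JNK and p38, with ECL detection. Blots representative of at least two experiments.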

Data set [7] addresses RAC-alpha serine/threonine-protein kinase (Mus musculus) (UniProt P31750). Description: Inhibition of RANKL-stimulated AKT phosphorylation in ICR mouse BMMC at 1 to 10 uM incubated for 12 hrs by Western blotting method. In short, it runs like this:
as §2

For data set [8], the target named is T1, Tumor necrosis factor ligand superfamily member 11 (Mus musculus). Description: Inhibition of RANKL-induced NFATc1 mRNA expression in ICR mouse BMMC at 5 uM incubated for 12 hrs by qRT-PCR method. In kind it is functional. Put shortly:
(§3)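 BMMs stimulated with RANKL (100 ng/mL) for 12 h, then treated at the indicated times and concentrations. c-Fos and NFATc1 mRNA quantified by real-time PCR.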
A general note: Quantitative PCR measures a nucleic acid by following its amplification.

Data set [9] shares this target. Description: Inhibition of RANKL-induced c-FOS mRNA expression in ICR mouse BMMC at 5 uM incubated for 12 hrs by qRT-PCR method. Type of data set: functional. In short, it runs like this: as §3
Data set [10] shares this target. Briefly: Inhibition of RANKL-stimulated IkappaBalpha degradation in ICR mouse BMMC at 1 to 10 uM incubated for 4 hrs by Western blotting method.
For data set [11] the target is unchanged. Description: Inhibition of RANKL-induced c-FOS protein expression in ICR mouse BMMC at 1 to 10 uM incubated for 12 hrs by Western blotting method. In kind it is functional. In short, it runs like this:
(§4)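 BMMs prestimulated with RANKL 100 ng/mL for 12 h, then treated at the indicated times and concentrations. Whole-cell lysates (20 μg/lane) run on 10% SDS-PAGE and blotted to nitrocellulose. Probed with anti-c-Fos and anti-NFATc1 (1:1000), β-actin as internal control, ECL detection.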

A short description of data set [12]: (§5) Inhibition of RANKL/M-CSF-stimulated RANTES protein expression in ICR mouse BMMC at 1 to 10 uM incubated for 48 hrs by ELISA method relative to untreated control. Type of data set: functional. Put shortly:
(§6)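 BMMs (3 × 10^5 cells/well) prestimulated with RANKL 100 ng/mL for 1 h, then treated (1, 5, 10 μM) with M-CSF 30 ng/mL. Cytokines and chemokines in culture medium measured by ELISA. Methods give 7 days of treatment; legend gives 48 h. Mean ± SEM of two independent experiments; Student's t test.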

Data set [13] has as its system BMMC. Described as §5. Type of data set: functional. Put shortly: as §6
The nature of data set [14]: (§7) Inhibition of RANKL/M-CSF-stimulated MCP1 protein expression in ICR mouse BMMC at 1 to 10 uM incubated for 48 hrs by ELISA method relative to untreated control. In kind it is functional. In short, it runs like this:
as §6

Data set [15] has as its system BMMC. The description is as §7. Type of data set: functional. Put shortly:
as §6

The nature of data set [16]: (§8) Inhibition of RANKL/M-CSF-stimulated TNFalpha protein expression in ICR mouse BMMC at 1 to 10 uM incubated for 48 hrs by ELISA method relative to untreated control. In kind it is functional. In short, it runs like this:
as §6

In data set [17] the test system is BMMC. The description is as §8. Type of data set: functional. In short, it runs like this: as §6
Data set [18] relates to BMMC. Description: Inhibition of RANKL/M-CSF-stimulated osteoclastogenesis in ICR mouse BMMC assessed as reduction in TRAP positive multinucleated cells at 1 to 10 uM incubated for 7 days by light microscopy. In kind it is functional. Put shortly: (§9)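 BMMs from 6-week-old ICR mouse femurs/tibiae (M-CSF expanded; 5 × 10^5 cells/well) stimulated with RANKL 100 ng/mL for 1 h, then treated (1, 5, 10 μM) with M-CSF 30 ng/mL for 7 days. Fixed and TRAP-stained; TRAP+ cells with ≥3 nuclei counted by light microscopy. Mean ± SEM, two experiments.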

The test system of the next data set is Osteoblast. Briefly: Increase in OPG protein expression in RANKL-stimulated mouse primary osteoblasts co-cultured with ICR mouse BMMC at 1 to 10 uM incubated for 48 hrs by ELISA method relative to untreated control. In kind it is functional. Put shortly: as §1
The nature of data set [19]: (§10) Inhibition of RANKL/M-CSF-stimulated IL-6 protein expression in ICR mouse BMMC at 1 to 10 uM incubated for 48 hrs by ELISA method relative to untreated control. Type of data set: functional. Put shortly:
as §6

Data set [20] relates to BMMC. The data set is described as §10. In kind it is functional. Put shortly: as §6
Data set [21] has as its target T1, Tumor necrosis factor ligand superfamily member 11 (Mus musculus). Briefly: Inhibition of RANKL-stimulated ERK phosphorylation in ICR mouse BMMC at 1 to 10 uM incubated for 12 hrs by Western blotting method. In short, it runs like this: as §2
The target in data set [22] is Transcription factor p65 (Mus musculus) (UniProt Q04207). Briefly: Inhibition of RANKL-stimulated NFkappaB p65 phosphorylation in ICR mouse BMMC at 1 to 10 uM incubated for 4 hrs by Western blotting method.
Chain of Transcription factor p65 (Mus musculus) (Q04207 whole entry): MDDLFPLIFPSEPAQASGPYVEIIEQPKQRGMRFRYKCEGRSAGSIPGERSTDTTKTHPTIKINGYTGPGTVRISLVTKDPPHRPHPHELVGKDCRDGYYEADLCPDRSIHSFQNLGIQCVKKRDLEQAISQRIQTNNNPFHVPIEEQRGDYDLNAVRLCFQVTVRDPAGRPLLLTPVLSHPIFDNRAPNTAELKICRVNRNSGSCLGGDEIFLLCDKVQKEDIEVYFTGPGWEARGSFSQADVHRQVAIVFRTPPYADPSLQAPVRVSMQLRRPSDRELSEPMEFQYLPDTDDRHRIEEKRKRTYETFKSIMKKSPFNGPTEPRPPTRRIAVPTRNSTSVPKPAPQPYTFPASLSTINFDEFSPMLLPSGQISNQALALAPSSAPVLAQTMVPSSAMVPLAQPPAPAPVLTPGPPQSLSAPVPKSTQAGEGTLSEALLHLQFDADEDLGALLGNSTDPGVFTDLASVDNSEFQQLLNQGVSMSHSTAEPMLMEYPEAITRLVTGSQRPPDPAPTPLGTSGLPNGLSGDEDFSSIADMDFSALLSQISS
Data set [23] can be described thus: Inhibition of RANKL/M-CSF-stimulated osteoclastogenesis in ICR mouse BMMC assessed as reduction in TRAP positive multinucleated cells at 1 to 10 uM incubated for 7 days by light microscopy relative to untreated control. Type of data set: functional. Put shortly: as §9
Data set [24] can be described thus: (§11) Inhibition of RANKL/M-CSF-stimulated IL-1beta protein expression in ICR mouse BMMC at 1 to 10 uM incubated for 48 hrs by ELISA method relative to untreated control. Type of data set: functional. In short, it runs like this: as §6
Data set [25] concerns BMMC. Described as §11. In kind it is functional. In short, it runs like this:
as §6

Data set [26] deals with T1, Tumor necrosis factor ligand superfamily member 11 (Mus musculus). Description: Inhibition of RANKL-induced NFATc1 protein expression in ICR mouse BMMC at 1 to 10 uM incubated for 12 hrs by Western blotting method. In kind it is functional. In short, it runs like this: as §4
Data set [27] can be described thus: (§12) Inhibition of RANKL/M-CSF-stimulated MIP-1alpha protein expression in ICR mouse BMMC at 1 to 10 uM incubated for 48 hrs by ELISA method relative to untreated control. In kind it is functional. In short, it runs like this:
as §6

For data set [28], the system named is BMMC. The description is as §12. Type of data set: functional. Put shortly:
as §6

The nature of data set [29]: Toxicity against ICR mouse BMMC assessed as reduction in cell viability up to 100 uM after 72 hrs by WST8 assay. In short, it runs like this: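 BMMs cultured with RANKL (100 ng/mL) and test compound at 0, 1, 5, 10 and 100 μM for 72 h. Viability read by WST-8 (CCK-8) assay.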
For data set [30], the system named is BMMC. Briefly: Inhibition of RANKL protein expression in ICR mouse BMMC co-cultured with primary osteoblasts at 1 to 10 uM incubated for 48 hrs by ELISA method. Type of data set: functional. In short, it runs like this:
as §1

Data set [31] concerns the target T2, Nuclear factor NF-kappa-B complex (Homo sapiens) (UniProt Q00653+P19838+Q04206). Briefly: Inhibition of RANKL-stimulated NFkappaB (unknown origin) expressed in ICR mouse BMMC assessed as reduction in transcriptional activity at 1 to 10 uM incubated for 12 hrs by SEAP based reporter gene assay. In short, it runs like this:
(§13)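 BMMs (5 × 10^5 cells/well) stimulated with RANKL 100 ng/mL for 1 h, then transfected (Lipofectamine 2000) with 300 ng pNF-κB-SEAP-NPT (four NF-κB sites) or control SEAP-NPT. After 24 h, treated (0, 1, 5, 10 μM) for 12 h at 37 °C with M-CSF and RANKL. Supernatant SEAP fluorescence read at ex 360/em 449 nm, given as % of control. Two experiments.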

Data set [32] addresses T2, Nuclear factor NF-kappa-B complex (Homo sapiens). Briefly: Inhibition of RANKL-stimulated NFkappaB (unknown origin) expressed in ICR mouse BMMC assessed as reduction in transcriptional activity at 1 to 10 uM incubated for 12 hrs by SEAP based reporter gene assay relative to untreated control. Put shortly:
as §13

For data set [33], the target named is MAP kinase p38 (Mus musculus) (UniProt P47811+O08911+Q9WUI1+Q9Z1B7). Description: Inhibition of RANKL-stimulated p38 phosphorylation in ICR mouse BMMC at 1 to 10 uM incubated for 12 hrs by Western blotting method. Type of data set: protein assay. Put shortly:
as §2

T2 sequence (P19838 whole entry, looked up): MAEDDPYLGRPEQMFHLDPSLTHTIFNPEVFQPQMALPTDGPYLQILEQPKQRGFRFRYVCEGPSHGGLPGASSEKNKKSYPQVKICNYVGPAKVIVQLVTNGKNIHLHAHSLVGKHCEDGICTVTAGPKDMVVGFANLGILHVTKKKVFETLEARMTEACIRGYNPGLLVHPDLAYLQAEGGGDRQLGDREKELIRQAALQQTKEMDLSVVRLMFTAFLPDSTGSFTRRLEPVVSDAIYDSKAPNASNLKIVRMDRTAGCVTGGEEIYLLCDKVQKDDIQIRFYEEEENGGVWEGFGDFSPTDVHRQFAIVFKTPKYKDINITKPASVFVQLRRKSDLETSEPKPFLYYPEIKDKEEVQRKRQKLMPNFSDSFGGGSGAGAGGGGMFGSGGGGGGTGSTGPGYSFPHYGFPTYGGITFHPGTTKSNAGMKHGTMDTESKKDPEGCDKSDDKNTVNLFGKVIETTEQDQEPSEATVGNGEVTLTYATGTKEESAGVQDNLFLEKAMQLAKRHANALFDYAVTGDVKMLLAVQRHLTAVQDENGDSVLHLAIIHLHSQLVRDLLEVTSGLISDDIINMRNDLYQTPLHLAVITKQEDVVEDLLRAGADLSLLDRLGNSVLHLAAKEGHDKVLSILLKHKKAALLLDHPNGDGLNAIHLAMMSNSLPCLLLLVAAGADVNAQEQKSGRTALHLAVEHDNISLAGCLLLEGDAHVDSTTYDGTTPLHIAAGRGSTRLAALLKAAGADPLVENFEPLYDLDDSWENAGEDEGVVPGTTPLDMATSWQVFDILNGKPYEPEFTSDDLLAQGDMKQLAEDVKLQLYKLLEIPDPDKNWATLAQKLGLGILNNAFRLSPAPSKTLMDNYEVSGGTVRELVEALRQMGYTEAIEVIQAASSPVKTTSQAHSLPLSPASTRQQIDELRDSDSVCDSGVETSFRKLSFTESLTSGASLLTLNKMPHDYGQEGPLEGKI
T2 sequence (Q00653 whole entry, looked up): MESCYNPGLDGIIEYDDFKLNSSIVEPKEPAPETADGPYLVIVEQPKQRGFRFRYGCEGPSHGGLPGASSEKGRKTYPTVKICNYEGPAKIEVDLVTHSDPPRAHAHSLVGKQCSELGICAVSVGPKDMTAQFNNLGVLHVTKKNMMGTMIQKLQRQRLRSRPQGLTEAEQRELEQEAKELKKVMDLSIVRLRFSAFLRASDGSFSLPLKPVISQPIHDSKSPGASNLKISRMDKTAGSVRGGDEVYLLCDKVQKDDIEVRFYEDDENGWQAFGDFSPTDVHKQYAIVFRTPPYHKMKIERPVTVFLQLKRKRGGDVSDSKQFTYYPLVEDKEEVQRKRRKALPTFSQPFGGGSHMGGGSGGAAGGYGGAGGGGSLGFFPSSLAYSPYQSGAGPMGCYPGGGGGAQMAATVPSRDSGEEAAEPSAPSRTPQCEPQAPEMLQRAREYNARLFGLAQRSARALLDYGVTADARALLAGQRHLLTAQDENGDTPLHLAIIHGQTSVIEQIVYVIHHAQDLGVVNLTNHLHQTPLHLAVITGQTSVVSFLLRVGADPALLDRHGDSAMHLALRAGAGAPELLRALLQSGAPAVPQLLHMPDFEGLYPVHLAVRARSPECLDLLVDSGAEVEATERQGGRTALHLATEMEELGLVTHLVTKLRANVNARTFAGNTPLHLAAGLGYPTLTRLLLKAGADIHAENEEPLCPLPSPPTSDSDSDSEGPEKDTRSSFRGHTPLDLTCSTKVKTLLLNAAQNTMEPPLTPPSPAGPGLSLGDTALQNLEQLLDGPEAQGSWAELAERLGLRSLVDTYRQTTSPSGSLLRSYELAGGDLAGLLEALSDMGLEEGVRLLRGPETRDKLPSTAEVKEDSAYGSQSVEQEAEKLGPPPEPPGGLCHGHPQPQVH
T2 sequence (Q04206 whole entry, looked up): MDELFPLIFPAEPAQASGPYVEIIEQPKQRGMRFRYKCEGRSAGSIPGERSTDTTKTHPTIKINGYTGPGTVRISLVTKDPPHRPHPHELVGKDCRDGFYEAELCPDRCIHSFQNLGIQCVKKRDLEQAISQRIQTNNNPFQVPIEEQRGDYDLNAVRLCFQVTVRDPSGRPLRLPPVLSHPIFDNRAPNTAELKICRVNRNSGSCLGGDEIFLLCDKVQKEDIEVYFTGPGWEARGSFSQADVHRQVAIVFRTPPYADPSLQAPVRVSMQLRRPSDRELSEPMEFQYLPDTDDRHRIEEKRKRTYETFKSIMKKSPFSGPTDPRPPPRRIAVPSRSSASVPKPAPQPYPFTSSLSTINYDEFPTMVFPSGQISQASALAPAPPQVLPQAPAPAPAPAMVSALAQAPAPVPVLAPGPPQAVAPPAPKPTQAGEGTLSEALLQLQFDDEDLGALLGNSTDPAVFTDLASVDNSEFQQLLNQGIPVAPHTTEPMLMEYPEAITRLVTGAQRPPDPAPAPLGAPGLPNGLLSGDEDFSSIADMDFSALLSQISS
Chain of RAC-alpha serine/threonine-protein kinase (Mus musculus) (P31750 whole entry): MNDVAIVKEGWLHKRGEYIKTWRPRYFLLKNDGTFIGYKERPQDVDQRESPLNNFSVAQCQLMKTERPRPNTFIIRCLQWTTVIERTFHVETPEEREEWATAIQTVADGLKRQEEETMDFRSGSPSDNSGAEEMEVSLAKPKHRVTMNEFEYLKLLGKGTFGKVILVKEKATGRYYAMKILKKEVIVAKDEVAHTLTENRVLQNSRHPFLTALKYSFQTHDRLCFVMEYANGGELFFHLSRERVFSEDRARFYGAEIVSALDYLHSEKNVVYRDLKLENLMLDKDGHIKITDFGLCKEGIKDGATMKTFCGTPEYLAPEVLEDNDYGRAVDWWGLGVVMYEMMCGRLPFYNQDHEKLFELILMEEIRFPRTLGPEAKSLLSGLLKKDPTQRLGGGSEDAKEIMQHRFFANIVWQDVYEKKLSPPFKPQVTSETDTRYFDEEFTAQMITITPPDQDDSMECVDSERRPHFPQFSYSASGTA

`Oc1c2ccccc2c2c3c(cccc13)N=N2`: the inhibition result (in [1]; in data set [2]; with BMMC [3]; in data set [4]) was “Active” each time.

Consider `COc1ccc(-c2coc3cc(O)ccc3c2=O)cc1` [FORMONONETIN], for which the “fold change (FC)” value in [5] amounted to 1.5; with Osteoblast, 1.2; in [23], 1.3; in data set [32] it was 1.3. Also, the inhibition result (in data set [6]; in data set [7]; in data set [11]; with BMMC [13]; in the data set with BMMC [15]; with BMMC [17]) was “Dose-dependent effect” in each case. Besides, the inhibition entry (in the data set on BMMC [18]; in the data set on BMMC [20]; in data set [21]; in the data set with BMMC [25]; in data set [26]; in the data set with BMMC [28]) was “Dose-dependent effect” throughout. In addition, the inhibition result (in the data set with BMMC [30]; in [31]; in [33]) was “Dose-dependent effect” in each case. For the same molecule, the inhibition result in data set [8], in data set [9], in data set [10] and in data set [22] was “Active” throughout. Moreover, the “inhibition (INH)” value in data set [12] was determined as 7.1%; in data set [14], 27.4%; in [16] it was 27.1%; in data set [19] it was 9.2%; in [24], 25.1%; in data set [27], 23.1%. The Activity entry in data set [29] is given as “Non-toxic”.
